{"source": "ChEMBL document CHEMBL3244396", "about": "“Synthesis and antileukemic activity of 5-substituted 2,3-dihydro-6,7-bis(hydroxymethyl)-1H-pyrrolizine diesters” (J Med Chem, 1977)", "key": {"Mus musculus [1]": {"system": "Mus musculus", "assay": "Toxicity in female CDF1 mouse allografted with mouse P388 cells assessed as animal survival at 12.5 mg/kg, ip administered daily for 9 days as saline with Tween-80 solution starting 24 hrs after tumor inoculation", "format": "organism-based", "design": "dose 12.5 mg/kg, route intraperitoneal", "conditions": "in vivo", "summary_of_the_method": "(§1)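 P-388 leukemia ascitic fluid implanted ip. Compound dosed ip in saline with Tween-80 vehicle, once daily for nine doses from 24 h after tumor inoculation. Acute toxicity scored as toxicity-day survivors per group. Survival was followed up to 30 days, with 30-day survival counted as \"cure\". Follows NCI screening protocols.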"}, "Mus musculus [2]": {"system": "Mus musculus", "assay": "Toxicity in male CDF1 mouse allografted with mouse P388 cells assessed as animal survival at 25 mg/kg, ip administered daily for 9 days as saline with Tween-80 solution starting 24 hrs after tumor inoculation", "format": "organism-based", "design": "dose 25 mg/kg, route intraperitoneal", "conditions": "in vivo", "summary_of_the_method": "as §1"}, "P388 [3]": {"system": "P388", "assay": "Antitumor activity against mouse P388 cells allografted in male CDF1 mouse assessed as disease cures by measuring 30-days host survival at 25 mg/kg, ip administered daily for 9 days as saline with Tween-80 solution starting 24 hrs after tumor inoculation relative to control", "format": "functional", "conditions": "route intraperitoneal", "summary_of_the_method": "(§2)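 P388 ascitic cell inoculum given ip to CDF1 mice of the sex in each line. Nine daily ip doses in saline with Tween-80 as vehicle, starting 24 h after inoculation. Median survival time expressed as %T/C (>125 significant); \"cure\" defined as 30-day survival.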"}, "P388 [4]": {"system": "P388", "assay": "Antitumor activity against mouse P388 cells allografted in male CDF1 mouse assessed as change in body weight at 50 mg/kg, ip administered daily for 9 days as saline with Tween-80 solution starting 24 hrs after tumor inoculation", "format": "functional", "conditions": "route intraperitoneal", "summary_of_the_method": "(§3)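 Ascitic fluid carrying P388 cells was inoculated ip. Compound was given ip in nine daily doses, starting 24 h after inoculation, in Klucel (hydroxypropylcellulose) suspension or in saline with Tween-80. Body-weight difference (treated minus control) was recorded on day 5. Survival was scored as %T/C of median survival time, and 30-day survival counted as cure.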"}, "P388 [5]": {"system": "P388", "assay": "Antitumor activity against mouse P388 cells allografted in male CDF1 mouse assessed as disease cures by measuring 30-days host survival at 6.25 mg/kg, ip administered daily for 9 days as saline with Tween-80 solution starting 24 hrs after tumor inoculation relative to control", "format": "functional", "conditions": "route intraperitoneal", "summary_of_the_method": "as §2"}, "P388 [6]": {"system": "P388", "assay": "Antitumor activity against mouse P388 cells allografted in female CDF1 mouse assessed as disease cures by measuring 30-days host survival at 6.25 mg/kg, ip administered daily for 9 days as saline with Tween-80 solution starting 24 hrs after tumor inoculation relative to control", "format": "functional", "conditions": "route intraperitoneal", "summary_of_the_method": "as §2"}, "Mus musculus [7]": {"system": "Mus musculus", "assay": "Toxicity in male CDF1 mouse allografted with mouse P388 cells assessed as animal survival at 12.5 mg/kg, ip administered daily for 9 days as saline with Tween-80 solution starting 24 hrs after tumor inoculation", "format": "organism-based", "design": "dose 12.5 mg/kg, route intraperitoneal", "conditions": "in vivo", "summary_of_the_method": "as §1"}, "P388 [8]": {"system": "P388", "assay": "Antitumor activity against mouse P388 cells allografted in female CDF1 mouse assessed as change in body weight at 25 mg/kg, ip administered daily for 9 days as saline with Tween-80 solution starting 24 hrs after tumor inoculation", "format": "functional", "conditions": "route intraperitoneal", "summary_of_the_method": "as §3"}, "Mus musculus [9]": {"system": "Mus musculus", "assay": "Toxicity in female CDF1 mouse allografted with mouse P388 cells assessed as animal survival at 6.25 mg/kg, ip administered daily for 9 days as saline with Tween-80 solution starting 24 hrs after tumor inoculation", "format": "organism-based", "design": "dose 6.25 mg/kg, route intraperitoneal", "conditions": "in vivo", "summary_of_the_method": "as §1"}, "P388 [10]": {"system": "P388", "assay": "Antitumor activity against mouse P388 cells allografted in male CDF1 mouse assessed as change in body weight at 6.25 mg/kg, ip administered daily for 9 days as saline with Tween-80 solution starting 24 hrs after tumor inoculation", "format": "functional", "conditions": "route intraperitoneal", "summary_of_the_method": "as §3"}, "P388 [11]": {"system": "P388", "assay": "Antitumor activity against mouse P388 cells allografted in female CDF1 mouse assessed as change in body weight at 400 mg/kg, ip administered daily for 9 days as saline with Tween-80 solution starting 24 hrs after tumor inoculation", "format": "functional", "conditions": "route intraperitoneal", "summary_of_the_method": "as §3"}, "P388 [12]": {"system": "P388", "assay": "Antitumor activity against mouse P388 cells allografted in female CDF1 mouse assessed as change in body weight at 50 mg/kg, ip administered daily for 9 days as saline with Tween-80 solution starting 24 hrs after tumor inoculation", "format": "functional", "conditions": "route intraperitoneal", "summary_of_the_method": "as §3"}, "Mus musculus [13]": {"system": "Mus musculus", "assay": "Toxicity in female CDF1 mouse allografted with mouse P388 cells assessed as animal survival at 400 mg/kg, ip administered daily for 9 days as saline with Tween-80 solution starting 24 hrs after tumor inoculation", "format": "organism-based", "design": "dose 400 mg/kg, route intraperitoneal", "conditions": "in vivo", "summary_of_the_method": "as §1"}, "P388 [14]": {"system": "P388", "assay": "Antitumor activity against mouse P388 cells allografted in male CDF1 mouse assessed as disease cures by measuring 30-days host survival at 12.5 mg/kg, ip administered daily for 9 days as saline with Tween-80 solution starting 24 hrs after tumor inoculation relative to control", "format": "functional", "conditions": "route intraperitoneal", "summary_of_the_method": "as §2"}, "P388 [15]": {"system": "P388", "assay": "Antitumor activity against mouse P388 cells allografted in female CDF1 mouse assessed as disease cures by measuring 30-days host survival at 25 mg/kg, ip administered daily for 9 days as saline with Tween-80 solution starting 24 hrs after tumor inoculation relative to control", "format": "functional", "conditions": "route intraperitoneal", "summary_of_the_method": "as §2"}, "Mus musculus [16]": {"system": "Mus musculus", "assay": "Toxicity in male CDF1 mouse allografted with mouse P388 cells assessed as animal survival at 6.25 mg/kg, ip administered daily for 9 days as saline with Tween-80 solution starting 24 hrs after tumor inoculation", "format": "organism-based", "design": "dose 6.25 mg/kg, route intraperitoneal", "conditions": "in vivo", "summary_of_the_method": "as §1"}, "P388 [17]": {"system": "P388", "assay": "Antitumor activity against mouse P388 cells allografted in female CDF1 mouse assessed as disease cures by measuring 30-days host survival at 12.5 mg/kg, ip administered daily for 9 days as saline with Tween-80 solution starting 24 hrs after tumor inoculation relative to control", "format": "functional", "conditions": "route intraperitoneal", "summary_of_the_method": "as §2"}, "P388 [18]": {"system": "P388", "assay": "Antitumor activity against mouse P388 cells allografted in female CDF1 mouse assessed as change in body weight at 6.25 mg/kg, ip administered daily for 9 days as saline with Tween-80 solution starting 24 hrs after tumor inoculation", "format": "functional", "conditions": "route intraperitoneal", "summary_of_the_method": "as §3"}, "P388 [19]": {"system": "P388", "assay": "Antitumor activity against mouse P388 cells allografted in female CDF1 mouse assessed as change in body weight at 12.5 mg/kg, ip administered daily for 9 days as saline with Tween-80 solution starting 24 hrs after tumor inoculation", "format": "functional", "conditions": "route intraperitoneal", "summary_of_the_method": "as §3"}, "P388 [20]": {"system": "P388", "assay": "Antitumor activity against mouse P388 cells allografted in female CDF1 mouse assessed as change in body weight at 100 mg/kg, ip administered daily for 9 days as saline with Tween-80 solution starting 24 hrs after tumor inoculation", "format": "functional", "conditions": "route intraperitoneal", "summary_of_the_method": "as §3"}, "Mus musculus [21]": {"system": "Mus musculus", "assay": "Toxicity in female CDF1 mouse allografted with mouse P388 cells assessed as animal survival at 200 mg/kg, ip administered daily for 9 days as saline with Tween-80 solution starting 24 hrs after tumor inoculation", "format": "organism-based", "design": "dose 200 mg/kg, route intraperitoneal", "conditions": "in vivo", "summary_of_the_method": "as §1"}, "P388 [22]": {"system": "P388", "assay": "Antitumor activity against mouse P388 cells allografted in female CDF1 mouse assessed as change in body weight at 200 mg/kg, ip administered daily for 9 days as saline with Tween-80 solution starting 24 hrs after tumor inoculation", "format": "functional", "conditions": "route intraperitoneal", "summary_of_the_method": "as §3"}, "P388 [23]": {"system": "P388", "assay": "Antitumor activity against mouse P388 cells allografted in male CDF1 mouse assessed as change in body weight at 12.5 mg/kg, ip administered daily for 9 days as saline with Tween-80 solution starting 24 hrs after tumor inoculation", "format": "functional", "conditions": "route intraperitoneal", "summary_of_the_method": "as §3"}, "Mus musculus [24]": {"system": "Mus musculus", "assay": "Toxicity in female CDF1 mouse allografted with mouse P388 cells assessed as animal survival at 25 mg/kg, ip administered daily for 9 days as saline with Tween-80 solution starting 24 hrs after tumor inoculation", "format": "organism-based", "design": "dose 25 mg/kg, route intraperitoneal", "conditions": "in vivo", "summary_of_the_method": "as §1"}, "P388 [25]": {"system": "P388", "assay": "Antitumor activity against mouse P388 cells allografted in male CDF1 mouse assessed as change in body weight at 25 mg/kg, ip administered daily for 9 days as saline with Tween-80 solution starting 24 hrs after tumor inoculation", "format": "functional", "conditions": "route intraperitoneal", "summary_of_the_method": "as §3"}}, "data": [{"smiles": "CCNC(=O)OCc1c(COC(=O)NCC)c(-c2ccc(Cl)c(Cl)c2)n2c1CCC2", "values": [{"measurement": "Activity", "setting": "Mus musculus [1]", "result": "Non-toxic"}, {"measurement": "Activity", "setting": "Mus musculus [2]", "result": "Non-toxic"}, {"measurement": "T/C", "setting": "P388 [3]", "result": 165, "unit": "%"}, {"measurement": "Activity", "setting": "P388 [4]", "result": -8, "unit": "g"}, {"measurement": "T/C", "setting": "P388 [5]", "result": 168, "unit": "%"}, {"measurement": "T/C", "setting": "P388 [6]", "result": 154, "unit": "%"}, {"measurement": "Activity", "setting": "Mus musculus [7]", "result": "Non-toxic"}, {"measurement": "Activity", "setting": "P388 [8]", "result": -2.4, "unit": "g"}, {"measurement": "Activity", "setting": "Mus musculus [9]", "result": "Non-toxic"}, {"measurement": "Activity", "setting": "P388 [10]", "result": -2.1, "unit": "g"}, {"measurement": "Activity", "setting": "P388 [11]", "result": -1.4, "unit": "g"}, {"measurement": "Activity", "setting": "P388 [12]", "result": -4.4, "unit": "g"}, {"measurement": "Activity", "setting": "Mus musculus [13]", "result": "Toxic"}, {"measurement": "T/C", "setting": "P388 [14]", "result": 168, "unit": "%"}, {"measurement": "T/C", "setting": "P388 [15]", "result": 103, "unit": "%"}, {"measurement": "Activity", "setting": "Mus musculus [16]", "result": "Non-toxic"}, {"measurement": "T/C", "setting": "P388 [17]", "result": 170, "unit": "%"}, {"measurement": "Activity", "setting": "P388 [18]", "result": -1.8, "unit": "g"}, {"measurement": "Activity", "setting": "P388 [19]", "result": -1.8, "unit": "g"}, {"measurement": "Activity", "setting": "P388 [20]", "result": -3, "unit": "g"}, {"measurement": "Activity", "setting": "Mus musculus [21]", "result": "Toxic"}, {"measurement": "Activity", "setting": "P388 [22]", "result": -1.4, "unit": "g"}, {"measurement": "Activity", "setting": "P388 [23]", "result": -2.5, "unit": "g"}, {"measurement": "Activity", "setting": "Mus musculus [24]", "result": "Non-toxic"}, {"measurement": "Activity", "setting": "P388 [25]", "result": -4.4, "unit": "g"}]}]}
